From PubChem
Hits are enriched below; roughly 1.6% of the tested compounds scored in any of these assays.
PABP polyA inh: PABP-poly(A) binding inhibition. PABP-poly(A) RNA binding, fluorescence polarization. P11940. actives 1% (n = 290,000). calls only at 35 µM;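 also: calls also rest on retests at 20 µM and on dose response follow-up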
Target sequence (P11940 whole entry, looked up): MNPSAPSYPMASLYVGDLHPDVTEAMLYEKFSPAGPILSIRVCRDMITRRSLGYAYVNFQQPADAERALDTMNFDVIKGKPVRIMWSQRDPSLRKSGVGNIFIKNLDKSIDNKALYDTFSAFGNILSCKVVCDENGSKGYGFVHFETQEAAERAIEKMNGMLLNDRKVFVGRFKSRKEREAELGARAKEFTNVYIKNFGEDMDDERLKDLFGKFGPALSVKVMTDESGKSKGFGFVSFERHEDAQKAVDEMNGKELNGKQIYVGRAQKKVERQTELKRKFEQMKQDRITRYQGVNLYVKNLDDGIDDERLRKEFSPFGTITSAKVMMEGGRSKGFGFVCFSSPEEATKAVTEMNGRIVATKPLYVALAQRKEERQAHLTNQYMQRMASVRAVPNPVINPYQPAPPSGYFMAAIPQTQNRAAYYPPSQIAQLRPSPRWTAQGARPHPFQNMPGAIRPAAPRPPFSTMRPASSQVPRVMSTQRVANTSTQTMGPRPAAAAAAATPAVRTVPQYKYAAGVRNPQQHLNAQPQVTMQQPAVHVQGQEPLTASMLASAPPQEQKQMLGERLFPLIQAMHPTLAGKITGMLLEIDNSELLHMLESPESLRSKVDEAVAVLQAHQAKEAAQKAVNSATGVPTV
TCR-CD3 inh: inhibitors of human TCR-CD3 interaction; TAMRA-labeled TCR probe fluorescence, biochemical; actives 0.37% (n = 360,000); inhibition, % at 9.4 µM; in the data active = inhibition above about 19%;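 also: recombinant mutant TCR 2C K166C tagged with TAMRA read by polarization; 0% = receptor in buffer alone and 100% = receptor with positive control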
eIF4H FP inh: inhibitors of RNA binding by human eIF4H. Q15056. eIF4H fluorescence polarization binding assay. inhibition, % at 35 µM. actives 0.94% (n = 290,000). AID 2012;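 also: calls also rest on retests at 20 µM and on dose response follow-up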
PABP1 MLLE inh: inhibitors of microRNA-mediated deadenylation, human PABP1 MLLE binding; P11940; GST-MLLE / FITC-PAM2 fluorescence polarization; inhibition, % at 20 µM; actives 0.36% (n = 360,000); AID 588489; in the data active = inhibition above about 35%, passing the limit was not always enough;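 also: plate controls were DMSO wells with GST-MLLE for no effect and wells lacking GST-MLLE protein for full effect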
RBBP9 inhibitor: human RBBP9 hydrolase inhibition; inhibition, % at 7.94 µM; actives 0.2% (n = 220,000); AID 1515; recombinant RBBP9, FP-Rh probe fluorescence polarization;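 active = inhibition above the campaign mean of all tested compounds plus 3 SD, cut at about 14% in these data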;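 also: plate controls were DMSO wells with RBBP9 for no effect and wells lacking RBBP9 protein for full effect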
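Measured by: FP readout at 525/598 nm; material: recombinant human RBBP9; also added: Serine-hydrolase probe FP-Rh, 375 nM pre-mixing; medium: Tris buffer pH 8.0, NaCl, Pluronic; replication: one well per compound; doses: one concentration, 7.94 µM nominal, 0.794% DMSO; timing: preincubation 30 min plus labeling 45 min at 25 °C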
* hit, by the source's call. Unless noted, no rule for the calls is given here.

For CCCN(CCC)c1cc(=O)nc2ccccn12 the results were TCR-CD3 inh -3.
`Cc1ccccc1NC(=O)CSc1nnc(-c2ccco2)c(-c2ccco2)n1` gave PABP polyA inh active, eIF4H FP inh 99*, PABP1 MLLE inh 21 and RBBP9 inhibitor -4.
For CCOC(=O)Cc1csc(NC(=O)/C=C/c2cccc(Br)c2)n1 the results were PABP polyA inh active, TCR-CD3 inh -9, eIF4H FP inh active, PABP1 MLLE inh -20 and RBBP9 inhibitor -9.
For Cc1nc(C)c(C(=O)Nc2nc3c(C)cccc3s2)o1 the results were PABP polyA inh active, TCR-CD3 inh 6, eIF4H FP inh 70*, PABP1 MLLE inh -1 and RBBP9 inhibitor -1.
Screening c1ccc(Cn2ccc(-c3cnc(-c4ccccc4)s3)n2)cc1 returned PABP polyA inh inactive, TCR-CD3 inh -11, eIF4H FP inh 93*, PABP1 MLLE inh -6 and RBBP9 inhibitor -13.
Cc1cccc(NC(=O)CN2C(=O)N/C(=C/c3ccc(-c4cccc(C(=O)O)c4C)o3)C2=O)c1 was read as PABP polyA inh inactive, TCR-CD3 inh 6, eIF4H FP inh 12, PABP1 MLLE inh 8 and RBBP9 inhibitor -2.
`C=CCN1C=C2C(=O)C(C)(OC(=O)CC)C(=O)C=C2C=C1CCCC` (stereo not given) gave PABP polyA inh active, TCR-CD3 inh -1, eIF4H FP inh 83 and PABP1 MLLE inh 23.
`O=C(N[C@@H](Cc1cccnc1)C(=O)N1CCC[C@H]1C(=O)NCc1ccccc1)c1ccc(Cl)cc1Cl` gave TCR-CD3 inh 3.
`O=C(O)c1ccc(COc2ccc(/C=N/NC(=O)c3cccs3)cc2)cc1` gave PABP polyA inh active, eIF4H FP inh -1, PABP1 MLLE inh -111 and RBBP9 inhibitor -4.
C/C=C(/C)C(=O)Nc1cccc(C2=NOC3(C2)C[C@@H](C(N)=O)N(C(=O)[C@H]2CCC(=O)N2)C3)c1 (stereo not given in full) was read as PABP polyA inh inactive, TCR-CD3 inh 2, eIF4H FP inh -3 and PABP1 MLLE inh 0.
`COC(=O)[C@]12C[C@H](CC(=O)N3CCN(C(=O)C4CC4)CC3)C(=O)N(CCC3=CCCCC3)C1=C[C@H](C(C)(C)C)O[C@@H]2C` gave TCR-CD3 inh -4.
CCN(CC(=O)NCc1ccc(Cl)cc1)C(=O)CNS(=O)(=O)c1ccc(NC(C)=O)cc1 was read as PABP polyA inh inactive, TCR-CD3 inh -4, eIF4H FP inh 4 and PABP1 MLLE inh 41*.
Screening O=C1c2ccccc2C(=O)N1c1cccc2cccnc12 returned PABP polyA inh inactive, TCR-CD3 inh -5, eIF4H FP inh 64*, PABP1 MLLE inh 11 and RBBP9 inhibitor 0.
`CCOC(=O)[C@]12CCCC=C1N(CCc1ccc(OC)c(OC)c1)C(=O)[C@H](CC(=O)NCCc1ccccc1OC)C2` gave TCR-CD3 inh 6.
`Cc1ccc(CN(CC(=O)NC2CCCC2)C(=O)CSc2nnc(COc3ccccc3)o2)cc1` gave PABP polyA inh inactive, TCR-CD3 inh -6, eIF4H FP inh 4, PABP1 MLLE inh 41* and RBBP9 inhibitor 8.
Screening CCOc1ccc2[nH]c(=O)c(C(c3nnnn3Cc3ccco3)N3CCCC(C)C3)cc2c1 (stereo not given) returned PABP polyA inh inactive, TCR-CD3 inh 1, eIF4H FP inh 30*, PABP1 MLLE inh -13 and RBBP9 inhibitor 9.
For Cc1sc2ncnc(NCc3ccco3)c2c1C the results were PABP polyA inh active, TCR-CD3 inh 6, eIF4H FP inh 66*, PABP1 MLLE inh -2 and RBBP9 inhibitor -2.
For COc1cc(OC)c(-c2nn3c(-c4ccco4)nnc3s2)cc1OC the results were PABP polyA inh inactive, TCR-CD3 inh 15, eIF4H FP inh 75*, PABP1 MLLE inh 3 and RBBP9 inhibitor -3.
`O=C(NC(=S)Nc1ccc(S(=O)(=O)N2CCCC2)cc1)c1cccs1` gave PABP polyA inh inactive, TCR-CD3 inh 2, eIF4H FP inh 6, PABP1 MLLE inh 47* and RBBP9 inhibitor -11.
Screening CN(C)C(=S)Nc1ccc2c(c1)OCO2 returned PABP polyA inh inactive, TCR-CD3 inh 6, eIF4H FP inh -12, PABP1 MLLE inh 11 and RBBP9 inhibitor 1.
Screening COC(=O)[C@]12C[C@H](CC(=O)NCCc3ccccc3OC)C(=O)N(Cc3ccccc3)C1=C[C@H](C(C)(C)C)O[C@@H]2C returned TCR-CD3 inh 5.
`CC(C)(C)C1CC=C2C(C#N)=C(N)C(C#N)(C#N)C(c3cccs3)C2C1` (stereo not given) gave PABP polyA inh active, eIF4H FP inh 93* and RBBP9 inhibitor -2.
`CCNC(=O)O[C@@H]1C=C[C@@H](C#Cc2ccc(C(C)(C)C)cc2)O[C@@H]1COC(C)=O` gave TCR-CD3 inh -3.
Cc1ccc(S(=O)(=O)N2CCC(C(=O)NNC(=O)c3ccccc3)CC2)cc1 was read as PABP polyA inh active, TCR-CD3 inh 5, eIF4H FP inh 56*, PABP1 MLLE inh -7 and RBBP9 inhibitor -12.
For O=c1c2ccccc2nc(-c2ccco2)n1/N=C/c1ccco1 the results were PABP polyA inh active, TCR-CD3 inh 4, eIF4H FP inh 97*, PABP1 MLLE inh 6 and RBBP9 inhibitor 0.
`C[C@@H]1ON(C)[C@H]2C[C@H]3c4cc(-c5cccc(Cl)c5)ccc4CCN3C[C@@H]12` gave TCR-CD3 inh 8.
`O=C1NC(=O)C2(N1)c1ccccc1-c1ccccc12` gave TCR-CD3 inh -3 and PABP1 MLLE inh -17.
`C=C(C)CN1C(=O)c2ccccc2C1=O` gave PABP polyA inh active, TCR-CD3 inh -3, eIF4H FP inh 57, PABP1 MLLE inh -3 and RBBP9 inhibitor -2.
`Fc1ccc(NCc2cccnc2)cc1F` gave PABP polyA inh inconclusive, TCR-CD3 inh -2, eIF4H FP inh inconclusive, PABP1 MLLE inh 48* and RBBP9 inhibitor -2.
For CS(=O)(=O)N1CCN(C(=O)C(Sc2ccccc2)c2ccccc2)CC1 (stereo not given) the results were PABP polyA inh inactive, TCR-CD3 inh 4, eIF4H FP inh -7, PABP1 MLLE inh 43* and RBBP9 inhibitor 1.
`COc1cc(OC)c2c(=O)c3c(C(=O)O)c(O)ccc3oc2c1` gave TCR-CD3 inh 5.
`Cn1cc(CN2CCC(C(=O)NC(c3ccc(F)cc3)c3ccc4ccccc4n3)CC2)c2ccccc21` (stereo not given) gave TCR-CD3 inh -2 and PABP1 MLLE inh -10.
Screening O=c1oc(/C=C/c2ccc([N+](=O)[O-])s2)nc2ccccc12 returned PABP polyA inh active, eIF4H FP inh 97* and PABP1 MLLE inh -21.
CCCOc1ccc(C(=O)NCC(c2cccs2)N(C)C)cc1 (stereo not given) was read as PABP polyA inh inactive, TCR-CD3 inh -2, eIF4H FP inh -9, PABP1 MLLE inh 11 and RBBP9 inhibitor -10.
